# Assay results as given in ChEMBL document CHEMBL1687861, “Comazaphilones A-F, azaphilone derivatives from the marine sediment-derived fungus Penicillium commune QSD-17” (J Nat Prod, 2011).
# The source made the active and inactive calls. The calls are words filed in the database; no cut-off is given here.
# Key:
# [1] = tested on: Pseudomonas fluorescens; experiment: Antimicrobial activity against Pseudomonas fluorescens after 18 hrs by broth microdilution method; type: functional
# Summary of the method: (§1)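 Broth microdilution MIC; inoculum 5 × 10^5 cfu/mL; compounds tested over 1024-1 μg/mL; plates incubated 18 h at 35 °C in ambient air; MIC taken as the read-out after incubation.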
# [2] = tested on: Staphylococcus aureus; experiment: Antimicrobial activity against methicillin-resistant Staphylococcus aureus after 18 hrs by broth microdilution method; type: functional
# Summary of the method: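 Broth microdilution MIC. Inoculum 5 × 10^5 cfu/mL. Concentration range 1024-1 μg/mL. Plates incubated 18 h at 35 °C in ambient air. The MIC was read at the end of incubation.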
# [3] = tested on: Pseudomonas aeruginosa; experiment: Antimicrobial activity against Pseudomonas aeruginosa after 18 hrs by broth microdilution method; type: functional; summary of the method: as §1
# [4] = tested on: Bacillus subtilis; experiment: Antimicrobial activity against Bacillus subtilis after 18 hrs by broth microdilution method; type: functional; summary of the method: as §1
# [5] = tested on: DU-145; experiment: Cytotoxicity against human DU145 cells; type: functional, cell-based
# [6] = tested on: HepG2; experiment: Cytotoxicity against human HepG2 cells; type: functional, cell-based
# [7] = tested on: Candida albicans; experiment: Antimicrobial activity against Candida albicans after 18 hrs by broth microdilution method; type: functional; summary of the method: as §1
# [8] = tested on: HeLa; experiment: Cytotoxicity against human HeLa cells; type: functional, cell-based
# [9] = tested on: MCF7; experiment: Cytotoxicity against human MCF7 cells; type: functional, cell-based
# [10] = tested on: NCI-H460; experiment: Cytotoxicity against human NCI-H460 cells; type: functional, cell-based
# [11] = tested on: SMMC-7721; experiment: Cytotoxicity against human SMMC7721 cells; type: functional, cell-based
# [12] = tested on: SW1990; experiment: Cytotoxicity against human SW1990 cells; type: functional, cell-based
Compound,MIC [1],MIC [2],MIC [3],MIC [4],Activity [5],Activity [6],MIC [7],Activity [8],Activity [9],Activity [10],Activity [11],IC50 [12]
CC1(C)S[C@@H]2[C@H](NC(=O)[C@H](N)c3ccccc3)C(=O)N2[C@H]1C(=O)O [AMPICILLIN],4 µg/mL,8 µg/mL,2 µg/mL,4 µg/mL,,,,,,,,
CCCC1=CC2=C(CO1)C(=O)[C@](C)(OC(=O)c1c(C)cc(O)cc1OC)[C@H](O)C2 [COMAZAPHILONE A],> 256 µg/mL,> 256 µg/mL,> 256 µg/mL,> 256 µg/mL,inactive,inactive,> 256 µg/mL,inactive,inactive,inactive,inactive,
CCCC1=CC2=C(CO1)C(=O)[C@](C)(OC(=O)c1c(C)cc(O)c(O)c1OC)[C@H](O)C2 [COMAZAPHILONE B],128 µg/mL,128 µg/mL,> 256 µg/mL,64 µg/mL,inactive,inactive,> 256 µg/mL,inactive,inactive,inactive,inactive,
C/C=C/C1=CC2=C(CO1)C(=O)[C@](C)(OC(=O)c1c(C)cc(O)c(O)c1OC)[C@H](O)C2 [COMAZAPHILONE C],64 µg/mL,16 µg/mL,> 256 µg/mL,32 µg/mL,inactive,inactive,> 256 µg/mL,inactive,inactive,inactive,inactive,
C/C=C/C1=CC2=C(CO1)C(=O)[C@](C)(O)[C@H](OC(=O)c1c(C)cc(O)cc1O)C2 [COMAZAPHILONE D],16 µg/mL,32 µg/mL,> 256 µg/mL,> 256 µg/mL,,,> 256 µg/mL,,,,,51 µM
C/C=C/C1=CC2=C(CO1)C(=O)[C@](C)(O)[C@H](OC(=O)c1c(C)cc(O)c(O)c1OC)C2 [COMAZAPHILONE E],32 µg/mL,> 256 µg/mL,> 256 µg/mL,16 µg/mL,,,> 256 µg/mL,,,,,26 µM
CCCC1=CC2=C(CO1)C(=O)[C@](C)(O)[C@H](OC(=O)c1c(C)cc(O)c(O)c1OC)C2 [COMAZAPHILONE F],64 µg/mL,128 µg/mL,> 256 µg/mL,128 µg/mL,,,> 256 µg/mL,,,,,53 µM
O=c1[nH]cc(F)c(=O)[nH]1 [FLUOROURACIL],,,,,,,,,,,,120 µM
NYSTATIN,,,,,,,2000 nM,,,,,
